Screens as filed in PubChem.
Rows were chosen to be rich in hits. Some 3.4% of all compounds tested hit in one or more screens of this group.
KCC2 mod: KCC2 cotransporter modulators, thallium flux, primary screen, cell-based, HEK293 KCC2, FluoZin-2 fluorescence, MLSMR; KCC2 cells, thallium flux FluoZin-2 fluorescence; Solute carrier family 12 member 5 (Homo sapiens), Q9H2X9; B-score of Tl+ flux slope (higher = more flux/activation; lower = inhibition) at 10 µM; hit rate 2.2% among 190,000; AID 1456, 2008;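 active = thallium flux slope and its plate-corrected score both differing from the plate sample mean at a set confidence after two filtering rounds, in either direction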;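 note: slope of fluorescence scaled to starting intensity during 10 to 20 s after thallium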
ROMK mod: ROMK potassium channel modulators, primary screen, cell-based, thallium flux, MLSMR library. ATP-sensitive inward rectifier potassium channel 1 (Homo sapiens), P48048. hit rate 2% among 130,000. Tet-inducible ROMK, thallium flux fluorescence; actives lie on both sides. B-score at 10 µM;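 active = signal ratio slope over the read window, or its plate-corrected B-score, at least 3 SD from the plate mean, either direction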;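 note: B-score of the F/F0 ratio slope over 7 to 12 s after thallium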
Redox H2O2 prof: compounds producing H2O2 with reducing agent – biochemical, NIH compound library profiling, artefact control for MLSCN library redox annotation, primary screen; DTT-dependent redox cycling H2O2, phenol red/HRP absorbance; 100% = 100 µM peroxide control, 0% = buffer; activation, % at 10 µM; hit rate 0.03% among 200,000;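 active = activation of at least 50% relative to the plate's high and low controls in the primary single-dose screen; inactive = activation below 50%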;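 note: compound incubated with DTT at 0.8 mM final as the reducing agent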
p97 ATPase inh: inhibitors of human p97 ATPase, primary screen, biochemical | Transitional endoplasmic reticulum ATPase (Homo sapiens), P55072 | recombinant p97 ATPase, Kinase-Glo ATP luminescence, 3 h | inhibition, % at 8 µM | hit rate 0.42% among 220,000 | AID 1481, 2009; in the data active = inhibition above about 15%;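 note: 0% = DMSO vehicle and 100% = wells lacking enzyme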
Mdm2 ligase inh: MDM2-luciferase reporter signal enhancers, primary screen, MDM2 E3 ligase inhibitor project, cell-based, luminescence, 1536-well; E3 ubiquitin-protein ligase Mdm2 (Homo sapiens), Q00987; cell-based MDM2 ubiquitination luciferase reporter, 2 h; 0 = plate control, 100 = twice control, blank-subtracted; signal enhancement, % at 5 µM; hit rate 0.11% among 210,000; AID 1230, 2008;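 active = signal enhancement of 30% or more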;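 note: luminescence tracks abundance of the self-degrading MDM2-luciferase fusion protein; higher signal means inhibition of MDM2 E3 ligase activity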
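Timing – 2 h compound exposure at 37 °C · Assay system – mammalian cells stably expressing self-ubiquitinating, self-degrading MDM2 E3–luciferase fusion · Amount – 2000 cells seeded into each well · Measure – % luminescence enhancement versus blank-corrected plate control mean · Measured by – SteadyLite luminescence, 15 min reagent step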
PKD1 inh: inhibitors of human PKD1 kinase, biochemical, fluorescence polarization. PKD1 kinase fluorescence polarization assay. hit rate 0.056% among 200,000. inhibition, % (no concentration beside the values). AID 797, 2007. Serine/threonine-protein kinase D1 (Homo sapiens), Q15139; in the data active = inhibition above about 50%
PKD FP artifact: fluorescence polarization interference in PKD1 assay, artefact control for PKD1 inhibitor project, biochemical, 140K library; inhibition, % at 10 µM; PKD1 FP assay interference counter-screen; 85 tested, under 10 active; shares compounds with PKD1 inh; AID 1315, 2008; call rule not given here
Redox H2O2 DR: confirmation of DTT-dependent redox cycling H2O2 generators. shares compounds with Redox H2O2 prof. phenol red-HRP absorbance. EC50, µM. hit rate 40% among 60;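 active = EC50 under a set limit for hydrogen peroxide production with the reducing agent DTT present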
KCC2 secondary: KCC2 modulators in sodium-free buffer, confirmation, cell-based, HEK293 KCC2, thallium flux, secondary assay; AID 1713, 2009; normalised thallium flux (F/F0 slope) at 10 µM; shares compounds with KCC2 mod; hit rate 15% among 3,700; FluoZin2 fluorescence; hits give high values;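 active = thallium flux slope above the same plate's solvent-only control mean plus 3 SD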
KCC2 bumet counter: thallium flux persisting under bumetanide in KCC2 cells, confirmation, counter-screen for KCC2 modulator project, cell-based, HEK293 KCC2, FluoZin2, secondary assay 3 | shares compounds with KCC2 mod | HEK293-KCC2 + bumetanide/ouabain; hits give high values | normalized thallium flux at 10 µM | hit rate 49% among 3,700 | AID 1714, 2009;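 active = thallium entry rate above the same plate's blocked-transporter control wells by more than 3 SD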;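 note: raw slope of fluorescence over initial fluorescence between 10 and 20 s after thallium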
KCC2 secondary2: KCC2 modulators without ouabain present, confirmation, cell-based, HEK293 KCC2, thallium flux, FluoZin2, secondary assay 2; shares compounds with KCC2 mod; thallium flux FluoZin2 fluorescence; actives lie on both sides; F/F0 rise rate, 10–20 s post-thallium; normalized thallium flux at 10 µM; hit rate 23% among 3,700;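 active = thallium flux slope more than 3 SD above or below the plate's solvent-only control mean, mostly below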;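 note: raw slope with 0.1% DMSO as baseline and bumetanide as block control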
HEK counter1: thallium flux modulation in parental HEK cells, confirmation, counter-screen for KCC2 modulator project, cell-based, counterscreen 1; HEK293 parental cells, thallium flux FluoZin2, ouabain; baseline-ratio fluorescence slope, 10–20 s after thallium; shares compounds with KCC2 mod; hit rate 46% among 3,700; thallium flux rate (normalised fluorescence) at 10 µM;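 active = thallium flux rate significantly above the same plate's solvent-only control wells, beyond their mean plus 3 SD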
KCC2 ouabain: KCC2 inhibitors and activators, ouabain retest, confirmation, HEK-KCC2 cells; shares compounds with KCC2 mod; raw Tl+ flux slope (below DMSO = inhibition, above = activation) at 10 µM; HEK293-KCC2, thallium flux FluoZin2 fluorescence; bidirectional: low = inhibitor, high = activator; hit rate 48% among 3,700;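 active = thallium flux slope beyond 3 SD from same-plate DMSO control mean in most replicates, usually higher, sometimes lower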;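 note: slope of initial-normalized fluorescence between seconds 10 and 20 after thallium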
HEK293 Tl flux2: native HEK Tl+ uptake effects, second counter-screen – HEK cells, counterscreen 2, counter-screen for KCC2 modulator project, confirmation | shares compounds with KCC2 mod | HEK293 parental, thallium flux FluoZin-2 fluorescence slope | AID 1718, 2009 | thallium flux slope at 10 µM | hit rate 33% among 3,700;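 active = thallium flux slope above the same plate's solvent-control mean plus 3 SD in both duplicate wells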;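 note: run without ouabain in cells lacking the KCC2 cotransporter; slope of fluorescence scaled to its starting value between 10 and 20 s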
ROMK retest: ROMK channel modulator hit retest, confirmation, cell-based, thallium flux, duplicate, resupplied hits. shares compounds with ROMK mod. fluorescence ratio; hits give low values. normalized thallium flux (F/F0 slope) at 10 µM. hit rate 54% among 3,000. AID 1917, 2009;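 active = Flux at 10 µM at least 3 SD below or above vehicle control mean in one or both replicates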
Active calls of the source: *; . = no result shown.

SMILES	KCC2 mod	ROMK mod	Redox H2O2 prof	p97 ATPase inh	Mdm2 ligase inh	PKD1 inh	PKD FP artifact	ROMK retest	others
O=C(Oc1ccc(-n2cnnn2)cc1)c1ccco1	-0.9	.	-1	1	-20	2	.	.
O=C(O)c1ccc(NC(=S)NC(NC(=O)c2ccco2)C(Cl)(Cl)Cl)cc1 (centres undefined)	0.31	1.6	0	-5	-6	-8	.	.
O=C(CN1CCCC1)Nc1c2c(nc3ccccc13)N(Cc1ccccc1)CC2	.	-3.1*	0	3	-22	100*	-9	0.061*
c1ccc(-c2n[nH]c3ccccc23)cc1	-2.9*	2.5	-3	1	-19	90*	-7	.	KCC2 secondary=0.0077;KCC2 bumet counter=0.0061;KCC2 secondary2=0.03;HEK counter1=0.0066;KCC2 ouabain=0.02;HEK293 Tl flux2=0.0096
Clc1cncc(Cl)c1N/N=C/c1ccncc1	0.97	4.1*	0	3	-36	91*	-24	0.12*
CC(C)CN(C(=O)COC(=O)c1ccc([N+](=O)[O-])o1)C1CCS(=O)(=O)C1 (centres undefined)	0.37	-0.067	122*	-3	2	-9	.	.	Redox H2O2 DR=>50
COC(=O)/C=C1\S/C(=N/NC(=O)c2ccc(OC)cc2)NC1=O	0.37	0.65	-4	0	-11	6	.	.
Cc1nc2scc(-c3cccs3)c2c(=O)n1-n1cccc1	.	.	-1	3	-4	-22	.	.
